Measured values published in paper PMC6560633 (Journal of the American Chemical Society, 2018).
Where two headings read alike, the source gives them in different places.

Experiments:
[1] = Kinetic inertness: La^3+ transmetalation challenge of Ba–L complexes, UV-vis; type: physicochemical; details: 1000 equiv of La^3+, RT, pH 7.3
[2] = Stability of Ba^2+ complexes in the presence of hydroxyapatite, GFAAS; type: physicochemical; details: HAP suspension, pH 7.6 buffer, after 20 h; 1.1 equiv L, 1.0 equiv Ba^2+
[3] = I = 0.1 M KCl, cited from earlier work
[4] = cited from earlier work; for log KSrHL: protonation constant of the Sr^2+ complex
[5] = cited from earlier work; for log KCaHL: protonation constant of the Ca^2+ complex
[6] = Stability constants of Sr^2+ complexes by pH-potentiometry; type: binding; details: I = 0.1 M KCl; for log KʹSr (conditional stability constant): pH 7.4, 25 °C; for pSr: −log [M^2+]free, [M^2+] = 10^−6 M, [L] = 10^−5 M, pH 7.4
[7] = Stability constants of Ca^2+ complexes by pH-potentiometry; type: binding; details: I = 0.1 M KCl; for log KʹCa (conditional stability constant): pH 7.4, 25 °C; for pCa: −log [M^2+]free, [M^2+] = 10^−6 M, [L] = 10^−5 M, pH 7.4; for pCa / log KCaL / log KCaHL: 25 °C; for log KCaHL: protonation constant of the Ca^2+ complex
[8] = cited from earlier work
[9] = Dissolution of BaSO4 suspension by ligand, GFAAS
Summary of the method: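 BaSO4 was formed in pH 8 NaHCO3 from Ba(NO3)2 (4.53 mM) and excess Na2SO4 (13.48 mM), then ligand (5 mM) was added at RT. Dissolved barium was measured by GFAAS after 10, 20 and 30 min. A second series used pH 11 […] buffer and was sampled at 5 and 30 min. Results are reported as percent of BaSO4 dissolved.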

[10] = Stability constants of Ba^2+ complexes by pH-potentiometry; type: binding; details: for selectivity for Ba^2+ over Ca^2+ (ratio of pM values) / selectivity for Ba^2+ over Sr^2+ (ratio of pM values) / pBa / major species present in solution of Ba^2+ and ligand: pH 7.4; for log KʹBa (conditional stability constant): pH 7.4, 25 °C; for log KʹBa (conditional stability constant) / pBa / log KBaL / major species present in solution of Ba^2+ and ligand / log KBaH2L / log KBaHL: I = 0.1 M KCl; for pBa: −log [M^2+]free, [M^2+] = 10^−6 M, [L] = 10^−5 M; for pBa / log KBaL / major species present in solution of Ba^2+ and ligand / log KBaH2L / log KBaHL: 25 °C; for major species present in solution of Ba^2+ and ligand: [Ba^2+]tot = [L]tot = 1.0 mM; for log KBaH2L / log KBaHL: protonation constant of the Ba^2+ complex
[11] = Dissolution of crude barite ore in columns, ligand efficiency by GFAAS; details: barite 3 g, soak 1 h
[12] = Ligand protonation constants by pH-potentiometric titration; type: physicochemical; details: for log Ka1 / log Ka2 / log Ka3 / log Ka4: 25 °C, I = 0.1 M KCl; for existence of fully deprotonated ligand in solution: speciation
Summary of the method: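 Protonation constants came from pH-potentiometric titration at 25 °C in 0.1 M KCl. The fraction of each protonated or deprotonated ligand species in solution was calculated from the fitted constants using species distribution diagrams. Overall ligand basicity was taken as the sum of the log Ka values.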

[13] = pH 8 NaHCO3, RT, ligand 5 mM, 30 min
[14] = I = 0.1 M KNO3, bracketed value
[15] = protonation constant of the Sr^2+ complex, 25 °C

log KʹSr (conditional stability constant) [6]	log KʹCa (conditional stability constant) [7]	log KʹBa (conditional stability constant) [10]	overall basicity (sum of log Ka values) [12]	log Ka1 [12]	log Ka2 [12]	log Ka3 [12]	log Ka4 [12]	log KSrL ([6]; 25 °C)	log KSrHL [6, 15]	log KCaL [7]	log KBaL [10]	major species present in solution of Ba^2+ and ligand [10]	log KBaH2L [10]	Structure (SMILES)	pSr ([6]; 25 °C)	pCa [7]	BaSO4 dissolved [9, 13]	selectivity for Ba^2+ over Ca^2+ (ratio of pM values) [10]	selectivity for Ba^2+ over Sr^2+ (ratio of pM values) [10]	pBa [10]	further results
8.35	10.34	5.72												O=C(O)CN1CCN(CC(=O)O)CCN(CC(=O)O)CCN(CC(=O)O)CC1 [DOTA, reference compound]	9.30	11.29	40%	< 1 fold	< 1 fold	6.76	log Ka1 [3]: 11.14; log Ka2 [3]: 9.69; log Ka3 [3]: 4.85; log Ka4 [3]: 3.95; log KSrHL ([4]; I = 0.1 M KCl): 4.52; log KCaHL ([5]; I = 0.1 M KCl): 3.60; log KBaL ([8]; I = 0.1 M KCl): 11.75; BaSO4 dissolved ([9]; pH 11 NaCO3 buffer, 30 min): 75%
7.54	3.94	10.05	27.69	10.33	7.15	6.97	3.24(4)	9.19(5)	8.92(2)	5.90(4)	10.87(2)	MHL species	3.28(2)	O=C(O)c1cccc(CN2CCOCCOCCN(Cc3ccc4cccc(O)c4n3)CCOCCOCC2)n1 [macropaquin]	8.50	6.04	95%			11.01	log Ka1 ([12]; listed as macropaquin^2−): 10.33(4); log Ka2 ([12]; listed as macropaquin^2−): 7.15(3); log Ka3 ([12]; listed as macropaquin^2−): 6.97(2); fraction of ligand as monoprotonated species HL^– ([12]; pH 7.4): 56%; existence of fully deprotonated ligand in solution [12]: do not exist in solution below pH 8; log KCaHL [7]: 8.59(2); log KBaHL [10]: 9.76(2)
5.64	3.19	8.76	32.14	9.34	9.43	6.75	6.62	8.62(2)	8.34(4)	6.04(8)	10.44(6)	MH2L species	7.80(2)	O=S(=O)(O)c1ccc(O)c2nc(CN3CCOCCOCCN(Cc4ccc5c(S(=O)(=O)O)ccc(O)c5n4)CCOCCOCC3)ccc12 [macroquin–SO3]	6.70	6.01				9.72	log Ka1 ([12]; listed as macroquin–SO3^4−): 9.34(4); log Ka2 ([12]; listed as macroquin–SO3^4−): 9.43(1); log Ka3 ([12]; listed as macroquin–SO3^4−): 6.75(4); log Ka4 ([12]; listed as macroquin–SO3^4−): 6.62(4); fraction of ligand as H2L^2– ([12]; pH 7.4): 78%; existence of fully deprotonated ligand in solution [12]: do not exist in solution below pH 8; log KSrH2L [6, 15]: 6.920(3); log KCaHL [7]: 8.60(4); log KBaHL [10]: 9.24(7)

Further lines, the molecule ahead of its results:

Structure (SMILES)	log KʹSr (conditional stability constant) [6]	log KʹCa (conditional stability constant) [7]	log KʹBa (conditional stability constant) [10]	overall basicity (sum of log Ka values) [12]	log Ka1 [12]	log Ka2 [12]	log Ka3 [12]	log Ka4 [12]	log KSrL ([6]; 25 °C)	log KSrHL [6, 15]	log KCaL [7]	log KBaL [10]	major species present in solution of Ba^2+ and ligand [10]	log KBaH2L [10]	pSr ([6]; 25 °C)	pCa [7]	BaSO4 dissolved [9, 13]	selectivity for Ba^2+ over Ca^2+ (ratio of pM values) [10]	selectivity for Ba^2+ over Sr^2+ (ratio of pM values) [10]	pBa [10]	further results
O=C([O-])c1cccc(CN2CCOCCOCCN(Cc3cccc(C(=O)[O-])n3)CCOCCOCC2)n1.[Ba+2] [Ba–macropa]																					half-life (t½) of substitution of Ba^2+ with La^3+ [1]: 5.45 ± 0.20 min; Ba^2+ retained in the liquid phase (intact complex) [2]: 82%
O=C(O)CN(CCN(CC(=O)O)CC(=O)O)CCN(CC(=O)O)CC(=O)O [DTPA, reference compound]	5.53	7.63	4.63												6.61	8.59	40%	< 1 fold	< 1 fold	6.15	log Ka1 [3]: 10.34; log Ka2 [3]: 8.59; log Ka3 [3]: 4.25; log Ka4 [3]: 2.71; log Ka5 [3]: 2.18; log KSrL [4]: 9.68; log KSrHL [4]: 5.4; ligand efficiency (percent of ligand saturated with Ba^2+) ([11]; pH 8, ~48 mM ligand): 2%; ligand efficiency (percent of ligand saturated with Ba^2+) ([11]; pH 11, ~48 mM ligand): 17%; log KCaL ([5]; I = 0.1 M KCl): 11.77; log KCaHL [5]: 6.10; log KBaL [8]: 8.78; log KBaHL ([8]; protonation constant of the Ba^2+ complex): 5.34; BaSO4 dissolved ([9]; pH 11 NaCO3 buffer, 5 min): nearly all
O=C(O)c1cccc(CN2CCOCCOCCN(Cc3cccc(C(=O)O)n3)CCOCCOCC2)n1 [macropa]	9.07	5.42	10.74	19.99	7.41	6.899	3.23(1)	2.45(5)	9.442(4)	3.35(8)	5.79(1)	11.11(4)	ML species	2.49(7)	10.02	6.54	complete dissolution	1.79 fold	1.17 fold	11.69	log Ka1 ([12]; listed as macropa^2−): 7.41(1); log Ka2 ([12]; listed as macropa^2−): 6.899(3); fraction of ligand fully deprotonated (L^2–) ([12]; pH 7.4): 43%; log Ka1 ([3]; parenthetic value): 7.41; log Ka2 ([3]; parenthetic value): 6.85; log Ka3 ([3]; parenthetic value): 3.32; log Ka4 ([3]; parenthetic value): 2.36; log Ka5 ([3]; parenthetic value): (1.69); log KSrL [4, 14]: 9.57; ligand efficiency (percent of ligand saturated with Ba^2+) ([11]; pH 8, ~48 mM ligand): 40%; ligand efficiency (percent of ligand saturated with Ba^2+) ([11]; pH 11, ~48 mM ligand): 40%; log KCaL [5, 14]: 5.25; BaSO4 dissolved ([9]; pH 8 NaHCO3, RT, ligand 5 mM, 10 min): 78%; BaSO4 dissolved ([9]; pH 11 NaCO3 buffer, 5 min): > 95%; Ba^2+ bound by ligand ([10]; pH 4.0): 90%; Ba^2+ complexed by ligand ([10]; pH 5.1): 99%; log KBaHL [10]: 3.76(2)
